In ChEMBL document CHEMBL1151222, “A new lariciresinol-type butyrolactone lignan derived from hydroxymatairesinol and its identification in spruce wood” (J Nat Prod, 2004) one finds Activity data, which are given here for 3 compounds.

Molecules are shown by their SMILES.

Common to all, as to design: dose 50 mg/kg, route oral
What all share (conditions): in vivo

Series [1] concerns Rattus norvegicus. In words: Metabolic stability in Sprague-Dawley rat assessed as conversion to isohydroxymatairesinol level at 50 mg/kg, po after 48 hrs. Format: ADME, organism-based. An outline of the steps:
(§1)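 Five female Sprague-Dawley rats were kept on RM1 diet before and during the study. A knotwood-derived lignan preparation was given once by oral gavage in vehicle at 50 mg/kg, and individual urine was collected over 48 h. Urine was enzymatically hydrolysed, solid-phase extracted at pH 4.0 and analysed by negative-mode HPLC-ESI-MS/MS MRM. Pre-dose background was subtracted. Conversion is excreted molar amount per total administered molar amount, reported as mean ± SD.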

For series [2], the system named is Rattus norvegicus. The series can be described thus: Metabolic stability in Sprague-Dawley rat assessed as urinary excretion of isohydroxymatairesinol at 50 mg/kg, po after 48 hrs. Format: ADME, organism-based, Urine. An outline of the steps:
(§2)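 Five female Sprague-Dawley rats on RM1 diet received a single oral gavage of the lignan preparation in vehicle at 50 mg/kg. Individual 48 h urine was hydrolysed enzymatically, solid-phase extracted at pH 4.0 and measured by negative-ion HPLC-MS/MS MRM against calibration curves in spiked blank rat urine. Background was subtracted. Excretion is excreted molar amount per administered molar amount of that same component, reported as mean ± SD.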

Series [3] has as its system Rattus norvegicus. The series can be described thus: Metabolic stability in Sprague-Dawley rat assessed as urinary excretion of hydroxymatairesinol at 50 mg/kg, po after 48 hrs. The format is ADME, organism-based, Urine. An outline of the steps: as §2
The subject of series [4] is Rattus norvegicus. In words: Metabolic stability in Sprague-Dawley rat assessed as conversion to hydroxymatairesinol level at 50 mg/kg, po after 48 hrs. The format is ADME, organism-based. In outline: as §1
For series [5], the system named is Rattus norvegicus. In words: Metabolic stability in Sprague-Dawley rat assessed as urinary excretion of allo-hydroxymatairesinol at 50 mg/kg, po after 48 hrs. The format is ADME, organism-based, Urine. In outline: as §2
Series [6] deals with Rattus norvegicus. The series can be described thus: Metabolic stability in Sprague-Dawley rat assessed as conversion to allo-hydroxymatairesinol level at 50 mg/kg, po after 48 hrs. The format is ADME, organism-based. An outline of the steps: as §1

As for `COc1cc(C[C@H]2C(=O)O[C@H](c3ccc(O)c(OC)c3)[C@H]2CO)ccc1O` [ISOHYDROXYMATAIRESINOL], the Activity with Rattus norvegicus [1] stood at 39 nmol; with Rattus norvegicus [2], 5.9%.
Take `COc1cc(C[C@H]2C(=O)OC[C@@H]2[C@H](O)c2ccc(O)c(OC)c2)ccc1O` [HYDROXYMATAIRESINOL]: the Activity turned out to be 6% in the series on Rattus norvegicus [3] and 1100 nmol in the series with Rattus norvegicus [4].
Regarding `COc1cc(C[C@H]2C(=O)OC[C@@H]2[C@@H](O)c2ccc(O)c(OC)c2)ccc1O`, the Activity in the series on Rattus norvegicus [5] was 14.3%; in the series with Rattus norvegicus [6], 1400 nmol.
